Data set [1] in a line: Inhibition of rat electron transport chain complex 1 assessed as reduction in cellular ATP measured after 24 hrs by celltiter-glo assay. On the technique in general: ATP-based viability assays read luminescence as a measure of living cells.
Data set [2] can be described thus: Inhibition of human electron transport chain complex 1 in human NCI-H1299 cells assessed as reduction in cellular ATP level measured after 24 hrs by CellTiter-Glo assay. Format: cell-based. To be noted: Homo sapiens, NCI-H1299, 24 h. The method in brief: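 ATP-dependent luciferase luminescence read in H1299 cells, first without (M1) and then after adding the complex II substrate succinate (M2), to separate complex I block from downstream respiratory-chain inhibition or uncoupling.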

Data set [3] in a line: Inhibition of dog electron transport chain complex 1 assessed as reduction in cellular ATP measured after 24 hrs by celltiter-glo assay. To be noted: Canis lupus familiaris.
Data set [4] in a line: Inhibition of mouse electron transport chain complex 1 assessed as reduction in cellular ATP measured after 24 hrs by celltiter-glo assay.
Data set [5] in a line: Lipophilicity, logD of compound. To be noted: octanol/water.
The nature of data set [6]: Apparent permeability across apical to basolateral side in human Caco2 cells assessed as drug recovery at 2 uM and measured for 2 hrs by LC-MS/MS analysis. To be noted: Caco-2. For orientation: Caco-2 monolayers are a common model of the intestinal barrier.
The target in a further data set is Cytochrome P450 3A4 (Homo sapiens, UniProt P08684). Kind of data set: Inhibition of CYP3A4 in human liver microsomes using midazolam as substrate by LC-MS/MS analysis. On the technique in general: Liver microsomes are a subcellular fraction often used to study metabolism.
Data set [7] in a line: Oral bioavailability in Wistar rat plasma at 0.8 mg/kg by LC-MS/MS analysis. In kind it is ADME, organism-based.
The nature of data set [8]: Solubility of the compound at pH 6.5. To be noted: buffer.
Data set [9] is described as follows: Half life in Wistar rat plasma at 0.4 mg/kg, iv by LC-MS/MS analysis. Format: ADME, organism-based.
The target in a further data set is Cytochrome P450 2C9 (Homo sapiens, UniProt P11712). Nature of the data set: Inhibition of CYP2C9 in human liver microsomes using diclofenac as substrate by LC-MS/MS analysis.
Data set [10] in a line: Clearance in male Wistar rat blood at 0.4 mg/kg, iv by LC-MS/MS analysis.
Data set [11] can be described thus: Plasma protein binding in mouse assessed as fraction unbound incubated for 6 to 8 hrs by LC-MS/MS analysis. In kind it is ADME, cell-free. To be noted: time 6-8 hrs.
The nature of data set [12]: AUC in Wistar rat plasma at 0.8 mg/kg, po by LC-MS/MS analysis. Details: dose 0.8 mg/kg. In kind it is ADME, organism-based. To be noted: in vivo.
Data set [13] in a line: Volume of distribution at steady state in Wistar rat plasma at 0.4 mg/kg, iv by LC-MS/MS analysis. Format: ADME, organism-based. To be noted: read-out: Vdss.
Data set [14] addresses Voltage-gated inwardly rectifying potassium channel KCNH2 (Homo sapiens, UniProt Q12809). Kind of data set: Inhibition of human ERG by patch-clamp assay.
Data set [15] in a line: Efflux ratio of apparent permeability across basolateral to apical side over apical to basolateral side in human Caco2 cells at 2 uM incubated for 2 hrs by LC-MS/MS analysis. To be noted: Caco-2.
A short description of data set [16]: Metabolic stability in rat hepatocyte assessed as maximum bioavailability measured up to 90 mins by LC-MS/MS analysis. Format: ADME. To be noted: rat hepatocytes, read-out: Fmax.
Data set [17] has as its target T1, Nuclear receptor subfamily 1 group I member 2 (Homo sapiens, UniProt O75469).
T1 sequence (O75469 whole entry): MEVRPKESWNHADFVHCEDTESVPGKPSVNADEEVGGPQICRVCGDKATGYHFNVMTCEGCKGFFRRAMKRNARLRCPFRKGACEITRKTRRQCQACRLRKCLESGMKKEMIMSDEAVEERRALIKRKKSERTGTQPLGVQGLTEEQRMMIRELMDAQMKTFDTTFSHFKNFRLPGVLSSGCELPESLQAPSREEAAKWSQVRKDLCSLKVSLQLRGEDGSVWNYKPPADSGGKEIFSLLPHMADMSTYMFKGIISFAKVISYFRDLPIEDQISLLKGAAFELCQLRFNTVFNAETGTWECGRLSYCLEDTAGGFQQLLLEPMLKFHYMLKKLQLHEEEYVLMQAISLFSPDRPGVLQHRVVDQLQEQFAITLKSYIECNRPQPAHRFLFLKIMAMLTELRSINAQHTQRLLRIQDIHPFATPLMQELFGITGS
Nature of the data set: Transactivation of PXR (unknown origin) expressed in human DPX2 cells co-expressing luciferase gene under control of CYP3A4 promoter assessed as increase in luciferase activity incubated for 24 hrs by luminescence based analysis. To be noted: dpx2, 24 h.

A further data set concerns the target Cytochrome P450 2D6 (Homo sapiens, UniProt P10635). Kind of data set: Inhibition of CYP2D6 in human liver microsomes using dextromethorphan as substrate by LC-MS/MS analysis.
The target of a further data set is T2, Cytochrome P450 1A2 (Homo sapiens, UniProt P05177).
T2 sequence (P05177 whole entry): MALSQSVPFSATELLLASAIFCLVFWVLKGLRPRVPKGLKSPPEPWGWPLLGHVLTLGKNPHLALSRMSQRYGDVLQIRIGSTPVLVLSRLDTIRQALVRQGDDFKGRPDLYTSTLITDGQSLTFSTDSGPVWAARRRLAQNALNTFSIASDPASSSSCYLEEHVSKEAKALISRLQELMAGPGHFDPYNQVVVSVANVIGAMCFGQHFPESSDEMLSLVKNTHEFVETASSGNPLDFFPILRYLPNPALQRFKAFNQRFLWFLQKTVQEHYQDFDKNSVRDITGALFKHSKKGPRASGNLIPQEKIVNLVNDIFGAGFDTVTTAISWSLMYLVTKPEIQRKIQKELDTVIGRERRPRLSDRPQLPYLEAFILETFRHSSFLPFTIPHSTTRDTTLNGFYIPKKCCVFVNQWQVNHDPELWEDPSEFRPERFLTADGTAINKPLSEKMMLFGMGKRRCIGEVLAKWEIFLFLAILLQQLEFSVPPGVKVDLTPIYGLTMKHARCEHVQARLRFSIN
Nature of the data set: Inhibition of CYP1A2 in human liver microsomes using phenacetin as substrate by LC-MS/MS analysis.

In a further data set the target is T3, Cytochrome P450 2C8 (Homo sapiens, UniProt P10632).
T3 sequence (P10632 whole entry): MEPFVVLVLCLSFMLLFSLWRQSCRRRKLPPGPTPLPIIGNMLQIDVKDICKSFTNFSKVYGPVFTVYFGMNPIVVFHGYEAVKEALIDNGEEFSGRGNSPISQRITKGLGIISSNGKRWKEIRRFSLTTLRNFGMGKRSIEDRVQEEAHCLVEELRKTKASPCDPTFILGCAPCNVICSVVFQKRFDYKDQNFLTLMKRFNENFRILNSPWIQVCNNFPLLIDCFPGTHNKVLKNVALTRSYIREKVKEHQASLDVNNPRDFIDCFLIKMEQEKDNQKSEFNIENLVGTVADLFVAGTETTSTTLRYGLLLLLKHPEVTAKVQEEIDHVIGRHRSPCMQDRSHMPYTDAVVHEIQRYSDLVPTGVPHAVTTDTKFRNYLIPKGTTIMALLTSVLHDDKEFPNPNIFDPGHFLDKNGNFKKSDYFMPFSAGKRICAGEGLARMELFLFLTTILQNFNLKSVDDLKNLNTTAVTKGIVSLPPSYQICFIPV
Kind of data set: Inhibition of CYP2C8 in human liver microsomes using amodiaquine as substrate by LC-MS/MS analysis.

The results in this text go back to ChEMBL document CHEMBL5046307 (ACS Med Chem Lett, 2022).

SMILES strings stand for the structures. Values after ≈ are worked out from the molar mass of the structure shown.

Broadly, the IC50 is the concentration that gives 50% inhibition. By logD is commonly meant lipophilicity at a set pH, counting ionised and neutral species. Low values mean lower lipophilicity, high ones higher lipophilicity. As usually defined, the Papp A→B is the apparent permeability from the apical to the basolateral side of a cell layer. The term bioavailability denotes dose-corrected exposure relative to a reference, in per cent. The solubility is how much of the substance goes into solution per volume. Read a low solubility as little dissolved substance. One may read the half-life as how long it takes for the measured level to halve. Low values mean fast loss, high ones slow loss. Broadly, the clearance is the rate of elimination divided by the concentration. Read a high clearance as a high capacity for elimination. In general, efflux ratio refers to the permeability from basolateral to apical divided by that in the opposite direction, in the common usage.

Cytochrome P450 3A4, sequence (P08684 whole entry): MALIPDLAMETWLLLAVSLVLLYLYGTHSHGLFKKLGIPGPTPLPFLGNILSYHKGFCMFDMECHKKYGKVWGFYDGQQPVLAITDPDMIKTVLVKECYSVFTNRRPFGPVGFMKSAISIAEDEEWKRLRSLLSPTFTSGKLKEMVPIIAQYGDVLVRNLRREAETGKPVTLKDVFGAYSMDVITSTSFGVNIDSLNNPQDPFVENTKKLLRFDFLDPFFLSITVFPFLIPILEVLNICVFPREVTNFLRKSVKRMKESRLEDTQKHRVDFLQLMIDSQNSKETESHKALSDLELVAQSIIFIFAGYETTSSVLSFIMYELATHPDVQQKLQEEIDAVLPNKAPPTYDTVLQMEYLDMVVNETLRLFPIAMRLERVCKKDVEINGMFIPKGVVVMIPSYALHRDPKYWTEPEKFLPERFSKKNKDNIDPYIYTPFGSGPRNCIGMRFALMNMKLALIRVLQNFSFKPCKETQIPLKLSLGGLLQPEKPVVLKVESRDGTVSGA
Voltage-gated inwardly rectifying potassium channel KCNH2, sequence (Q12809 whole entry): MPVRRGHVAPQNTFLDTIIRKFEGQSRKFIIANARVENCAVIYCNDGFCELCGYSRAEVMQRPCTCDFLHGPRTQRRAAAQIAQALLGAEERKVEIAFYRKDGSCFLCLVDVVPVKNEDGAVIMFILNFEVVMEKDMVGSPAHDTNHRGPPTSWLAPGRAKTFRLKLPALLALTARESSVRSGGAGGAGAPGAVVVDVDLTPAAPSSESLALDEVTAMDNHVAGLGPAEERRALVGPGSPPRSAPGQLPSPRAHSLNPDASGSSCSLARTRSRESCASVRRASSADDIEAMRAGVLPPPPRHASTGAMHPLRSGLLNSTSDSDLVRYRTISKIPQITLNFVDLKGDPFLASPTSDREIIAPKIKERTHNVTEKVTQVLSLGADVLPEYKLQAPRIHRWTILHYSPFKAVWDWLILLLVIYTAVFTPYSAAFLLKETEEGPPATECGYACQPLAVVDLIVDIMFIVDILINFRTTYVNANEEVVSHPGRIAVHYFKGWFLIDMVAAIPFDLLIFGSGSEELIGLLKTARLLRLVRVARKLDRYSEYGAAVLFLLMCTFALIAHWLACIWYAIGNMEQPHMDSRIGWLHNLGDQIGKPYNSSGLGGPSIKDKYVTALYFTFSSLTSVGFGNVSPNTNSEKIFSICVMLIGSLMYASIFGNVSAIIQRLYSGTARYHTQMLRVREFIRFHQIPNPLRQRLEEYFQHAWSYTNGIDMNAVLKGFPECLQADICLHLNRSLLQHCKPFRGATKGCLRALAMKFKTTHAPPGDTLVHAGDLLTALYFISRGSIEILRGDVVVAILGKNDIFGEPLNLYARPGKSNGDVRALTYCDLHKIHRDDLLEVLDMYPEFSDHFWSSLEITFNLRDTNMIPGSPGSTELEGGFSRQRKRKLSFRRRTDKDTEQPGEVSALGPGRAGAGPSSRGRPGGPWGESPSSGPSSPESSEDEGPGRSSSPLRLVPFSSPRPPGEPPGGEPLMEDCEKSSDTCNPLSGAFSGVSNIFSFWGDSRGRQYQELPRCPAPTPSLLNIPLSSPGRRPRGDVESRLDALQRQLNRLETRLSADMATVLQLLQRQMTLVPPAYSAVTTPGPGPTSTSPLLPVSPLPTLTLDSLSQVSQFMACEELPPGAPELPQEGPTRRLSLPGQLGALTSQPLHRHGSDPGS
Cytochrome P450 2C9, sequence (P11712 whole entry): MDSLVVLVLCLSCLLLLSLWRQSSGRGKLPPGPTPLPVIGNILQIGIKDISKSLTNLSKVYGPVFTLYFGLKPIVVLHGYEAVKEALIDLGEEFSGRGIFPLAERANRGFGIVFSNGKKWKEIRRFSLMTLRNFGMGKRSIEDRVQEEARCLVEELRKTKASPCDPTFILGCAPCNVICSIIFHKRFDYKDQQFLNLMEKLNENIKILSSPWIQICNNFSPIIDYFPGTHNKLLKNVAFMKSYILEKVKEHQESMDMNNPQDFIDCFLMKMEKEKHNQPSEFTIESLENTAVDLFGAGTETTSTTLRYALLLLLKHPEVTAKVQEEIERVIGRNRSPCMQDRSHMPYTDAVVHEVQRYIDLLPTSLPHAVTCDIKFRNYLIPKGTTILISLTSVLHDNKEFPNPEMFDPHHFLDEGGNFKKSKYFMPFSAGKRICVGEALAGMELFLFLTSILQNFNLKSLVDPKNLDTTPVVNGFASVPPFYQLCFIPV
Cytochrome P450 2D6, sequence (P10635 whole entry): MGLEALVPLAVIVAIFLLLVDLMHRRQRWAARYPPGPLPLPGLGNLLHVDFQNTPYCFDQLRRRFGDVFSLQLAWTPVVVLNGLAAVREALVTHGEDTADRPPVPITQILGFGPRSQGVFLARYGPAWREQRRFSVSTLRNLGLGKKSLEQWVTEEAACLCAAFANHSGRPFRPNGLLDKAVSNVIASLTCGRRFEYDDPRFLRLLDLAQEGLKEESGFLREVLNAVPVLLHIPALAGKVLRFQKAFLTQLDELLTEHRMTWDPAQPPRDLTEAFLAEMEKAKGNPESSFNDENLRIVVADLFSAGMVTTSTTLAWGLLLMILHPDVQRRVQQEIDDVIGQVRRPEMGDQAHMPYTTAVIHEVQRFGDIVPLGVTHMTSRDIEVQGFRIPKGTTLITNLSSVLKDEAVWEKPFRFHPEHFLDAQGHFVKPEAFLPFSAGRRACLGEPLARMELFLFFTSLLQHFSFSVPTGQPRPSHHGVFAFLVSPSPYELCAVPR

Take `c1ccc2oc(-c3csc(C4CCN(Cc5nc6ncccc6[nH]5)CC4)n3)cc2c1`: the IC50 in [1] is 0.027 µM; in data set [2], 0.079 µM; in data set [3], 0.047 µM; in [4] it was 0.038 µM; on Cytochrome P450 3A4 it was above 20 µM; on Cytochrome P450 2C9, 15 µM. Also, the IC50 is 3 µM in data set [14], above 20 µM on Cytochrome P450 2D6, above 20 µM against Cytochrome P450 1A2 and 7.8 µM on Cytochrome P450 2C8. The same compound registered a logD in data set [5] of 2.8. Moreover, the Papp A→B at 2 h, 2 µM in data set [6] stood at 9.2 ×10⁻⁶ cm/s. In [7], this compound showed a bioavailability of 76%. Besides, the solubility in [8] came to 1.6 µg/mL (≈ 3.85 µM). Also, in data set [9], the half-life is 6.2 h. In data set [10], the clearance was 6.67 mL/min/kg. Moreover, the Fu in [11] stood at 0.43%. This compound registered an AUC in [12] of 3.1 kg·h/L. In addition, the Vd in data set [13] was 2.2 L/kg. Also, the efflux ratio at 2 h, 2 µM in data set [15] came out at 0.44. The Fh at 1.5 h in [16] turned out to be 81%. The MEC in data set [17] was above 50 µM.
